Measured values: ChEMBL document CHEMBL1287793, “Green synthesis and biological evaluation of some novel azoles as antimicrobial agents” (2010)
The source made the active and inactive calls. The rule behind the calls is not given here.

Columns and labels:
Assay type in all cases: functional
Staphylococcus aureus = assay: Antimicrobial activity against Staphylococcus aureus after 18 to 20 hrs at 37degC by disc diffusion method
Outline: (§1)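 Agar diffusion disc assay: bacterial inoculum of 1 × 10⁸ bacteria/mL spread on Mueller Hinton agar. 6 mm filter paper discs loaded with sample dissolved in DMSO. Chloramphenicol at 10 mcg/disc served as control. Plates incubated 18–20 h at 37 °C. Read-out was the zone of inhibition in mm.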

Escherichia coli = assay: Antimicrobial activity against Escherichia coli after 18 to 20 hrs at 37degC by disc diffusion method; outline: as §1
Bacillus subtilis = assay: Antimicrobial activity against Bacillus subtilis after 18 to 20 hrs at 37degC by disc diffusion method; outline: as §1
Pseudomonas aeruginosa = assay: Antimicrobial activity against Pseudomonas aeruginosa after 18 to 20 hrs at 37degC by disc diffusion method; outline: as §1
Aspergillus niger = assay: Antimicrobial activity against Aspergillus niger after 18 to 20 hrs at 37degC by disc diffusion method
Outline: (§2)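 Fungal inoculum of 1 × 10⁶/mL spread on potato dextrose agar. 6 mm filter paper discs received sample dissolved in DMSO. Nystatin at 100 U/disc was the antifungal control. Plates incubated 18–20 h at 37 °C, then the zone of inhibition was measured in mm.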

Candida albicans = assay: Antimicrobial activity against Candida albicans after 18 to 20 hrs at 37degC by disc diffusion method; outline: as §2

Row | Compound | diameter of the inhibition zone (DIZ) (Staphylococcus aureus) | diameter of the inhibition zone (DIZ) (Escherichia coli) | diameter of the inhibition zone (DIZ) (Bacillus subtilis) | diameter of the inhibition zone (DIZ) (Pseudomonas aeruginosa) | diameter of the inhibition zone (DIZ) (Aspergillus niger) | diameter of the inhibition zone (DIZ) (Candida albicans) | inhibition zone (IZ) (Aspergillus niger) [mm]
1 | COc1c(F)c(F)cc2c(=O)c(-c3n[nH]c(=S)n3-c3ccc(Cl)cc3)cn(C3CC3)c12 | 22.2 mm | inactive | inactive | inactive | 21.5 mm | inactive | 
2 | COc1c(F)c(F)cc2c(=O)c(-c3n[nH]c(=S)n3-c3cccc(C)c3)cn(C3CC3)c12 | 19.8 mm | inactive | inactive | inactive | 21.8 mm | inactive | 
3 | COc1ccc(-n2c(-c3cn(C4CC4)c4c(OC)c(F)c(F)cc4c3=O)n[nH]c2=S)cc1 | 23.4 mm | inactive | inactive | inactive | 21.6 mm | inactive | 
4 | COc1c(F)c(F)cc2c(=O)c(-c3n[nH]c(=S)n3-c3ccccc3C)cn(C3CC3)c12 | 21.2 mm | inactive | inactive | inactive | 20.8 mm | inactive | 
5 | COc1c(F)c(F)cc2c(=O)c(-c3nnc(Nc4cccc(C)c4)s3)cn(C3CC3)c12 | inactive | 23.8 mm | inactive | 27.1 mm | inactive | inactive | 
6 | COc1ccc(Nc2nnc(-c3cn(C4CC4)c4c(OC)c(F)c(F)cc4c3=O)s2)cc1 | inactive | inactive | inactive | inactive | inactive | inactive | 
7 | COc1c(F)c(F)cc2c(=O)c(C(=O)NNC(=S)Nc3cccc(C)c3)cn(C3CC3)c12 | inactive | inactive | inactive | inactive | inactive | inactive | 
8 | COc1c(F)c(F)cc2c(=O)c(-c3nnc(Nc4ccc(Cl)cc4)s3)cn(C3CC3)c12 | 21 mm | inactive | 28 mm | inactive | inactive | 22 mm | 
9 | COc1c(F)c(F)cc2c(=O)c(-c3nnc(Nc4ccccc4)s3)cn(C3CC3)c12 | 17 mm | 24 mm | 27 mm | 22 mm | 26.1 mm | 16.3 mm | 
10 | COc1c(F)c(F)cc2c(=O)c(-c3nnc(Nc4ccccc4C)s3)cn(C3CC3)c12 | inactive | inactive | inactive | inactive | inactive | inactive | 
11 | COc1c(F)c(F)cc2c(=O)c(-c3nnc(Nc4ccccc4C)o3)cn(C3CC3)c12 | inactive | inactive | inactive | inactive | inactive | inactive | 
12 | COc1ccc(Nc2nnc(-c3cn(C4CC4)c4c(OC)c(F)c(F)cc4c3=O)o2)cc1 | 28 mm | inactive | 26.7 mm |  | 28.1 mm | 25.3 mm | 
13 | COc1c(F)c(F)cc2c(=O)c(C(=O)NNC(=S)Nc3ccccc3C)cn(C3CC3)c12 | 17.2 mm | 18.5 mm | 20.1 mm | 20.1 mm | 18 mm |  | 
14 | COc1c(F)c(F)cc2c(=O)c(-c3nnc(Nc4ccccc4)o3)cn(C3CC3)c12 | 18.8 mm | inactive | 25.4 mm |  | 14.7 mm |  | 
15 | COc1ccc(NC(=S)NNC(=O)c2cn(C3CC3)c3c(OC)c(F)c(F)cc3c2=O)cc1 | 14.3 mm | 16.6 mm | 15.3 mm | 22.8 mm | inactive | inactive | 
16 | NYSTATIN |  |  |  |  |  |  | 21.1
17 | COc1c(F)c(F)cc2c(=O)c(-c3n[nH]c(=S)n3-c3ccccc3)cn(C3CC3)c12 | 21 mm | inactive | inactive | inactive | 19.9 mm | inactive | 
18 | COc1c(F)c(F)cc2c(=O)c(C(=O)NNC(=S)Nc3ccc(Cl)cc3)cn(C3CC3)c12 | 15.9 mm | 15 mm | 15.1 mm | 22.6 mm | inactive | inactive | 
19 | COc1c(F)c(F)cc2c(=O)c(-c3nnc(Nc4cccc(C)c4)o3)cn(C3CC3)c12 | inactive | inactive | 21 mm | inactive | inactive | inactive | 
20 | COc1c(F)c(F)cc2c(=O)c(C(=O)NNC(=S)Nc3ccccc3)cn(C3CC3)c12 | 23.9 mm | 24.1 mm | 24.1 mm | 24.2 mm | inactive | 14.2 mm | 
21 | COc1c(F)c(F)cc2c(=O)c(-c3nnc(Nc4ccc(Cl)cc4)o3)cn(C3CC3)c12 | 21.06 mm | inactive | 24.6 mm | 26.1 mm |  | 22.5 mm | 
22 | O=C(N[C@H](CO)[C@H](O)c1ccc([N+](=O)[O-])cc1)C(Cl)Cl [CHLORAMPHENICOL] | 32.8 mm | 29.14 mm | 30.11 mm | 24.68 mm |  |  | 
